hERG protect: compounds protecting human hERG from proarrhythmic drug block | CHO-hERG, FluxOR thallium flux, dofetilide IC70 present | activation (rescue from dofetilide block), less the hit threshold, % at 10 µM | 0.51% of 310,000 active | AID 1511;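 active = activation above the mean of controls blocked by dofetilide plus 5 SD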;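 note: thallium influx through hERG after potassium depolarization seen as dye fluorescence rise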
Target sequence (Q12809 whole entry, looked up): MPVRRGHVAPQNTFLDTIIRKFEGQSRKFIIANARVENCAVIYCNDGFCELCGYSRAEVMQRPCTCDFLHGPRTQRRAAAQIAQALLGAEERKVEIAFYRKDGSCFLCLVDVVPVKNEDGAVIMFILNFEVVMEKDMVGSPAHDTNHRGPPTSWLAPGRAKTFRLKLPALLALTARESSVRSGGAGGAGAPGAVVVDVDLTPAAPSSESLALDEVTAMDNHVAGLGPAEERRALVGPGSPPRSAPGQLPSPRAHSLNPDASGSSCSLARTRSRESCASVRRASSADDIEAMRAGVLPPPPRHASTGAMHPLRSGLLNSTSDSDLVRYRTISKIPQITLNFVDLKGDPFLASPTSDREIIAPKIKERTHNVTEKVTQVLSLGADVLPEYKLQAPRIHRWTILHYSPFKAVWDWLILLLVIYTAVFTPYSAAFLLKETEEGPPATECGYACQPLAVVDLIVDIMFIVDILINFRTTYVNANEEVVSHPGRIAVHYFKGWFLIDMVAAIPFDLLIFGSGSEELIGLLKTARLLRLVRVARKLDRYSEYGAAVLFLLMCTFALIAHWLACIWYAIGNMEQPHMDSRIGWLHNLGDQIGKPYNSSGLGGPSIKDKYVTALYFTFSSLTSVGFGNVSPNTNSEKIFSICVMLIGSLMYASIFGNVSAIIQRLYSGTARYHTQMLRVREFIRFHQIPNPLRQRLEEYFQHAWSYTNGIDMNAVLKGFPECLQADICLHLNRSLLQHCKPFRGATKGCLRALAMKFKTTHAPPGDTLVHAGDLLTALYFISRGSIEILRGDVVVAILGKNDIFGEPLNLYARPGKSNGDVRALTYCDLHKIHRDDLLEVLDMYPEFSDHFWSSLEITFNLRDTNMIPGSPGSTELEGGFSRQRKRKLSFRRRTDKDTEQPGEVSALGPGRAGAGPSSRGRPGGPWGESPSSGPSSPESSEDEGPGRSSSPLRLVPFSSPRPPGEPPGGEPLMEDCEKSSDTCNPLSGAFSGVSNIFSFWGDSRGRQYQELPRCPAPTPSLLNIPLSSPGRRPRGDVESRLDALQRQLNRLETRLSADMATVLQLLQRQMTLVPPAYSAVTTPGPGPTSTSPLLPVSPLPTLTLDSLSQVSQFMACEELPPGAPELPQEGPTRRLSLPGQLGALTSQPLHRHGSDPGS
KCNQ1 act: potentiators or activators of human KCNQ1 potassium channel; P51787; CHO-K1 KCNQ1, thallium flux FluxOR fluorescence; active compounds read high; B-score at 10 µM; 0.35% of 310,000 active;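 active = fluorescence ratio B-score, a plate-corrected score, at least three library SD, with initial intensity B-score within 5 SD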
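Medium – assay buffer, equal DMSO in all wells · Material – CHO-K1 cell line with stable KCNQ1 potassium channel expression · Signal – kinetic FluxOR thallium fluorescence, 10-s 1-Hz baseline, 110-s post-stimulus read · Compound – single concentration per compound, DMSO matched to controls · Schedule – 37 °C overnight plating, 90-min dark dye load, 20-min compound pretreatment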
KCNK3 inh: human KCNK3 channel inhibition, primary screen | O14649 | CHO-KCNK3 thallium flux, FluxOR fluorescence; active compounds read low | B-score at 10 µM | 0.84% of 340,000 active;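 active = B-score under library mean minus 4 SD, starting fluorescence ratio at most library mean plus 5 SD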;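 note: more negative B-score means stronger inhibition of thallium flux through KCNK3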
KCNK9 block: human KCNK9 channel inhibition; Q9NPC2; HEK293 KCNK9, FluxOR thallium flux fluorescence; active compounds read low; B-score at 10 µM; 1.2% of 310,000 active; AID 488922;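 active = ratio B-score over 3 SD below the library mean, with starting fluorescence within 5 SD of its mean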;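 note: negative B-score means less thallium flux so channel inhibition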
KCNQ1 block: inhibitors of human KCNQ1 potassium channel. B-score at 10 µM. P51787. 1.3% of 310,000 active. CHO-K1 KCNQ1, FluxOR thallium flux fluorescence; active compounds read high. AID 2642;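 active = compounds whose thallium flux B-score, printed positive for inhibition, exceeds three library SD while starting fluorescence stays within three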;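 note: channel opened by potassium depolarization with thallium stimulus after 20 min compound exposure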
Large screens that a line does not name were inactive. Only some compounds are listed: those with a hit (about 3.1% of all), similar ones and a draw of the others.

O=C(COC(=O)c1ccc(Br)cc1)NCCN1C(=O)CSC1=O	hERG protect 7.3
CN(CC(=O)Nc1ccc(OC(F)(F)F)cc1)C1CCCCC1	none
COc1ccc(CCNC(=O)Oc2ccccc2)cc1OC	none
CCOC(=O)c1[nH]c2ccccc2c1NC(=O)C1CCCCC1	hERG protect 4.8
CCCCOC(=O)c1cc(C)nc2ccc(Br)cc12	hERG protect 6.5
COc1ccc(Nc2nc(-c3cccs3)cs2)c(OC)c1	none
Cc1cc2ccccn2c1C(=O)c1ccncc1	none
COc1ccc(C(=O)N/N=C/c2ccccc2OC(=O)c2ccccc2)cc1	KCNK9 block -13.7
CN(CC(=O)NCc1ccccc1)Cc1ccc(Cl)cc1	none
Cc1ccc2nc(C3CCN(S(=O)(=O)c4ccc5ccccc5c4)CC3)[nH]c2c1	KCNQ1 act 8
CCc1nc(SCC(=O)Nc2ccccc2OC)c2c(C)c(C)sc2n1	none
Fc1ccc(-c2csc3ncnc(N4CCc5ccccc5C4)c23)cc1	KCNK9 block -7.1, KCNQ1 block 6
Cc1nn(-c2ccc(Cl)cc2)c2sc(C(=O)c3c(N)n(C)c(=O)n(C)c3=O)cc12	hERG protect 24
O=C(Nc1nc(-c2cccnc2)cs1)c1ccccc1Cl	hERG protect 40.7
C=CCn1c(O)c(N=NC(=S)Nc2ccccc2F)c2cc(S(=O)(=O)N3CCOCC3)ccc21	hERG protect 5.9, KCNQ1 act 10
CCN(CC)C(=O)CSC1=N/C(=C/c2ccco2)C(=O)N1c1ccc(OC)c(Cl)c1	none
Cc1ccc(COC(=O)c2ccc3ccccc3n2)cc1	none
COc1ccccc1C(=O)NCC(=O)N/N=C/c1cc(Br)ccc1OCc1ccccc1	KCNK9 block -7.6
S=C(N/N=C/c1cccc2ccccc12)Nc1cccc(Cl)c1	hERG protect 5.3, KCNQ1 act 8
C=CCn1c(SCC(O)Cn2c3ccccc3c3ccccc32)nnc1-c1ccco1 (stereo unspecified)	KCNK9 block -7.2
CCN(C[C@H]1N[C@@](CC)(C(=O)OC)[C@H]2C(=O)N(C)C(=O)[C@@H]12)C(=O)NC(C)C	none (no result: hERG protect, KCNQ1 act, KCNK9 block, KCNQ1 block)
Cc1oc(C)c2c(=O)ccc3c(c12)OC(N)=C(C#N)C3c1ccccc1Cl (stereo unspecified)	KCNQ1 block 6
O=C1NC(=O)N(Cc2ccccc2)CC1Br (stereo unspecified)	none (no result: hERG protect, KCNQ1 act, KCNK9 block, KCNQ1 block)
O=C(N/C(=C/c1ccc2c(c1)OCO2)C(=O)N1CCOCC1)c1cccs1	hERG protect 8.2
COc1ccc(Cl)cc1NC(=O)CN(C)C(=O)c1cn(-c2ccccc2)nc1-c1cccnc1	none
Cc1cccc2c1cnn2C(=O)CCC(=O)N1CCC(C)CC1	none
COC1(OC)C(/C=C/c2ccc(Cl)cc2)C(C#N)(C#N)C1(OC)OC (stereo unspecified)	KCNQ1 block 10
O=C(NN1C(=O)/C(=C/c2ccc(O)cc2)SC1=S)c1cccc(O)c1	KCNK9 block -9.1, KCNQ1 block 8
COc1ccc(C)cc1NC(=S)NNC(=O)c1c(Br)cnn1C	hERG protect 7.0
Cc1ccc(C2=CC(C)(c3ccc(C)cc3)Nc3nc(C(F)(F)F)nn32)cc1 (stereo unspecified)	KCNK9 block -8.01
O=C(OCC(=O)N1CCN(c2ccccc2)CC1)c1cccc(Cl)c1	none
O=C(c1ccc(S(=O)(=O)N2CCCC2)cc1)N(c1ccc(F)cc1)C1C=CS(=O)(=O)C1 (stereo unspecified)	none
CCOc1cc(C(=S)N2CCOCC2)ccc1OC(=O)c1ccc(C)cc1	none
Oc1c(N=NC(=S)Nc2ccccc2F)c2ccccc2n1Cc1ccccc1Cl	hERG protect 21, KCNQ1 act 10
C=C(C)Cn1c(C)cc(C)c(S(=O)(=O)c2ccc(C)cc2)c1=O	KCNK9 block -7.2
O=C1C=C(Nc2cccc(Cl)c2)CC(c2ccco2)C1 (stereo unspecified)	none
CCCN(CCC)C(=O)Cn1c(=O)c2sccc2n2c(=S)sc(-c3ccccc3)c12	none
O=C(CCn1c(=O)c2sccc2n(CC(=O)OCc2ccccc2)c1=O)NCc1ccccc1	hERG protect 5.2
COc1ccc(CN2CCN(CC3CC3)CC2CCO)c(C)c1C (stereo unspecified)	none
CC(Oc1cccc(Cl)c1)C(=O)Nc1cc(S(=O)(=O)N2CCOCC2)ccc1N1CCCCC1 (stereo unspecified)	KCNQ1 block 7
Cc1cc(=O)oc2cc(OC(C(=O)O)c3ccccc3)ccc12 (stereo unspecified)	hERG protect 6.7
COc1ccc2nc(C)cc(N/N=C/c3ccccc3)c2c1	KCNK3 inh -9.4 (no result: hERG protect, KCNQ1 act, KCNK9 block, KCNQ1 block)
O=C(Nc1cccc(S(=O)(=O)N2CCOCC2)c1)c1cc(S(=O)(=O)N2CCOCC2)c(Cl)cc1Cl	none (no result: hERG protect, KCNQ1 act, KCNK9 block, KCNQ1 block)
COc1ccccc1C(=O)NNC(=O)C(=O)Nc1ccc(C)c(Cl)c1	hERG protect 61, KCNQ1 act 94
CC(C)c1ccccc1N=C1SCCCN1C(=O)c1cccc(N2C(=O)CCC2=O)c1	none
CCOC(=O)CCCCCC(=O)Nc1ccc2c(c1)CC(=O)N([C@@H](C)CO)C[C@@H](C)[C@@H](CN(C)C(=O)Nc1ccc(C(F)(F)F)cc1)O2	none (no result: hERG protect, KCNQ1 act, KCNK9 block, KCNQ1 block)
Cc1cc(C)c2[nH]c(=O)c(CN(Cc3ccc4c(c3)OCO4)Cc3nnnn3C3CCCC3)cc2c1	KCNK9 block -13
Cc1cc2ccccn2c1C(=S)NC(=O)c1ccccc1	hERG protect 33.6, KCNQ1 act 26
COc1ccc(/C=N/NC(=O)c2ccc(O)cc2)cc1CN1CCCc2ccccc21	KCNK9 block -7.91
Oc1ccc(N=Nc2nc(-c3ccccc3)c(-c3ccccc3)[nH]2)cc1	KCNK9 block -7.4
COc1cccc(C(C[N+](=O)[O-])c2c(C)[nH]n(-c3ccccc3)c2=O)c1 (stereo unspecified)	KCNQ1 block 8
CCn1nc(C(=O)NCc2ccco2)c(Cl)c1Cl	none
CCCCN1C(=O)C2ON(c3ccccc3C)C(c3ccco3)C2C1=O (stereo unspecified)	KCNK3 inh -9.03
O=C(Nc1nc(=O)c2ccccc2s1)c1ccccc1	KCNQ1 act 11
CC(=O)N1CCc2cc(S(=O)(=O)N3c4ccccc4CC3C)ccc21 (stereo unspecified)	hERG protect 5.4
COc1ccc2oc(C(=O)N3CCN(S(=O)(=O)c4cccc([N+](=O)[O-])c4)CC3)c(C)c2c1	none
C=CCC1(CC=C)CCCN1C(=O)c1cc(COc2ccc(C)nc2)on1	KCNQ1 block 8
CCOC(=O)/C(=C\c1cccnc1)C(=O)c1cc(C(C)=O)c(Nc2ccccc2)s1	KCNQ1 act 36
Cc1ccc(C(=O)Nc2ccc3c(c2)OCO3)cc1S(=O)(=O)N1CCCC1	none
CCCCc1nc2cc(C(=O)N3CCC(OCCOC)CC3)ccc2o1	none
